Data: ChEMBL document CHEMBL4715843, “NO-releasing STAT3 inhibitors suppress BRAF-mutant melanoma growth” (Eur J Med Chem, 2020)
Blank lines part the entries; values can stand above or below the compound they belong to. The source made the active and inactive calls. No cut-off for these calls is given here.

Assays:
[1] = biological target: T1, Signal transducer and activator of transcription 3 (Homo sapiens, UniProt P40763); experiment: Inhibition of STAT3 phosphorylation at Y705 residues in human A-375 cells at 10 to 25 uM after 12 hrs by Western blotting analysis; type: cell-based; conditions: dose 10-25 µM
How it was run: (§1)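 Cells lysed in M-PER after 12 h drug exposure (overnight per text); 60 µg total protein run on 10% SDS-PAGE, transferred to PVDF, probed overnight at 4 °C with phospho-specific antibodies. Panel lines (U87-MG, MDA-MB-468, MIA PaCa-2, NCI-H157, A549) given 25 µM; A375 given 0, 5, 10, 25 µM. Actin and/or vinculin loading controls.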

[2] = biological target: T1, Signal transducer and activator of transcription 3; experiment: Inhibition of STAT3 phosphorylation at S727 residues in human A-375 cells at 10 to 25 uM after 12 hrs by Western blotting analysis; type: cell-based; conditions: dose 10-25 µM; how it was run: as §1
IGROV-1 = experiment: Anticancer activity against human IGROV-1 cells assessed as cell growth inhibition at 10 uM measured after 48 hrs by SRB assay relative to control; type: functional; conditions: read-out: GI
How it was run: (§2)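 NCI 60-cell-line screen. Cells in RPMI with 5% FBS were plated at 5,000–40,000 cells/well by doubling time and preincubated 24 h at 37 °C. Compound was added at a single 10 µM for 48 h, then cells were fixed with cold TCA (10% final) and stained with 0.4% SRB. Absorbance at 515 nm gave percent growth versus untreated control and time-zero cells.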

MEL1617 [3] = experiment: Antiproliferative activity against human SB-590885-sensitive MEL1617 cells assessed as reduction in cell viability measured after 48 hrs by MTS assay; type: functional, cell-based
How it was run: (§3)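 Melanoma lines were grown in RPMI-1640 with Glutamax at 37 °C and 5% CO2. The resistant 451 Lu-R and MEL 1617-R sublines were maintained with 1 µM PLX4720. Cells were incubated with vehicle or inhibitor over a dose range, and viability was read by MTS assay in triplicate.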

[4] = biological target: Proto-oncogene tyrosine-protein kinase Src (Homo sapiens) (UniProt P12931); experiment: Inhibition of SRC phosphorylation in human MIA PaCa-2 cells at 25 uM after 12 hrs by Western blotting analysis; type: cell-based; how it was run: as §1
[5] = biological target: Tyrosine-protein kinase JAK2 (Homo sapiens) (UniProt O60674); experiment: Inhibition of JAK2 phosphorylation in human MIA PaCa-2 cells at 25 uM after 12 hrs by Western blotting analysis; type: cell-based; how it was run: as §1
MCF7 = experiment: Anticancer activity against human MCF7 cells assessed as cell growth inhibition at 10 uM measured after 48 hrs by SRB assay relative to control; type: functional; conditions: read-out: GI; how it was run: as §2
MDA-MB-468 = experiment: Antiproliferative activity against human MDA-MB-468 cells measured after 48 hrs by MTS assay; type: functional, cell-based
[6] = biological target: T1, Signal transducer and activator of transcription 3; experiment: Inhibition of STAT3 phosphorylation at Y705 residues in human A549 cells at 25 uM after 12 hrs by Western blotting analysis; type: cell-based; how it was run: as §1
[7] = biological target: T1, Signal transducer and activator of transcription 3; experiment: Inhibition of STAT3 phosphorylation at S727 residues in human A549 cells at 25 uM after 12 hrs by Western blotting analysis; type: cell-based; how it was run: as §1
[8] = biological target: Tyrosine-protein kinase JAK2 (Homo sapiens) (UniProt O60674); experiment: Inhibition of JAK2 phosphorylation in human U-87 MG cells at 25 uM after 12 hrs by Western blotting analysis; type: cell-based; how it was run: as §1
[9] = biological target: T1, Signal transducer and activator of transcription 3; experiment: Inhibition of STAT3 phosphorylation at S727 residues in human MIA PaCa-2 cells at 25 uM after 12 hrs by Western blotting analysis; type: cell-based; how it was run: as §1
MEL1617 [10] = experiment: Antiproliferative activity against human SB-590885-resistant MEL1617 cells assessed as reduction in cell viability measured after 48 hrs by MTS assay; type: functional, cell-based; how it was run: as §3
A549 = experiment: Antiproliferative activity against human A549 cells measured after 48 hrs by MTS assay; type: functional, cell-based
How it was run: (§4)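 Cells were exposed to a dose range of inhibitor for 48 h, and viability was read by MTS assay in triplicate. GI50 was taken as the concentration giving 50% growth inhibition, averaged from three independent experiments. A375 was cultured in RPMI-1640 with Glutamax. A549 and NCI-H157 were kept in RPMI-1640, and MIA PaCa-2 and U87-MG in DMEM.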

[11] = biological target: T1, Signal transducer and activator of transcription 3; experiment: Inhibition of STAT3 phosphorylation at S727 residues in human U-87 MG cells at 25 uM after 12 hrs by Western blotting analysis; type: cell-based; how it was run: as §1
[12] = biological target: T1, Signal transducer and activator of transcription 3; experiment: Inhibition of STAT3 phosphorylation at Y705 residues in human MIA PaCa-2 cells at 25 uM after 12 hrs by Western blotting analysis; type: cell-based; how it was run: as §1
MEL1617 [13] = experiment: Antiproliferative activity against human MEL1617 cells measured after 48 hrs by MTS assay; type: functional, cell-based; how it was run: as §4
[14] = biological target: Proto-oncogene tyrosine-protein kinase Src (Homo sapiens) (UniProt P12931); experiment: Inhibition of SRC phosphorylation in human NCI-H157 cells at 25 uM after 12 hrs by Western blotting analysis; type: cell-based; how it was run: as §1
[15] = biological target: T1, Signal transducer and activator of transcription 3; experiment: Inhibition of STAT3 phosphorylation at S727 residues in human NCI-H157 cells at 25 uM after 12 hrs by Western blotting analysis; type: cell-based; how it was run: as §1
T47D = experiment: Anticancer activity against human T47D cells assessed as cell growth inhibition at 10 uM measured after 48 hrs by SRB assay relative to control; type: functional; conditions: read-out: GI; how it was run: as §2
451Lu [16] = experiment: Antiproliferative activity against human SB-590885-sensitive 451Lu cells assessed as reduction in cell viability measured after 48 hrs by MTS assay; type: functional; how it was run: as §3
UACC-62 = experiment: Anticancer activity against human UACC-62 cells assessed as cell growth inhibition at 10 uM measured after 48 hrs by SRB assay relative to control; type: functional; conditions: read-out: GI; how it was run: as §2
[17] = biological target: Tyrosine-protein kinase JAK2 (Homo sapiens) (UniProt O60674); experiment: Inhibition of JAK2 phosphorylation in human NCI-H157 cells at 25 uM after 12 hrs by Western blotting analysis; type: cell-based; how it was run: as §1
[18] = biological target: Proto-oncogene tyrosine-protein kinase Src (Homo sapiens) (UniProt P12931); experiment: Inhibition of SRC phosphorylation in human MDA-MB-468 cells at 25 uM after 12 hrs by Western blotting analysis; type: cell-based; how it was run: as §1
U-87 MG = experiment: Antiproliferative activity against human U-87 MG cells measured after 48 hrs by MTS assay; type: functional, cell-based; conditions: U-87MG ATCC; how it was run: as §4
451Lu [19] = experiment: Induction of apoptosis in human SB-590885-resistant 451Lu cells assessed as increase in caspase-3/7 activation incubated for 45 to 60 hrs by IncuCyte Caspase-3/7 reagent based assay; type: functional; conditions: time 45-60 hrs
How it was run: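 451 Lu-R cells (2000/well) were allowed to adhere for 24 h, then treated with a dose range in full medium containing IncuCyte Caspase-3/7 reagent. Wells were imaged over time with a ×10 objective. Apoptotic cell counts were normalized to percent confluence at the final time point; SEM, n = 3–4.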

[20] = biological target: T1, Signal transducer and activator of transcription 3; experiment: Inhibition of STAT3 phosphorylation at Y705 residues in human NCI-H157 cells at 25 uM after 12 hrs by Western blotting analysis; type: cell-based; how it was run: as §1
451Lu [21] = experiment: Induction of apoptosis in human SB-590885-sensitive 451Lu cells assessed as increase in cleaved PARP expression measured after 12 hrs by Western blot analysis; type: functional
How it was run: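 Sensitive and resistant 451 Lu cells were exposed to a dose range for 12 h before lysis. PARP, cleaved PARP and caspase-7 were detected by western blot against a vinculin loading control; repeated twice.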

451Lu [22] = experiment: Antiproliferative activity against human 451Lu cells measured after 48 hrs by MTS assay; type: functional, cell-based
CCRF-CEM = experiment: Anticancer activity against human CCRF-CEM cells assessed as cell growth inhibition at 10 uM measured after 48 hrs by SRB assay relative to control; type: functional; conditions: read-out: GI; how it was run: as §2

Sequence of Tyrosine-protein kinase JAK2 (Homo sapiens) (O60674 whole entry): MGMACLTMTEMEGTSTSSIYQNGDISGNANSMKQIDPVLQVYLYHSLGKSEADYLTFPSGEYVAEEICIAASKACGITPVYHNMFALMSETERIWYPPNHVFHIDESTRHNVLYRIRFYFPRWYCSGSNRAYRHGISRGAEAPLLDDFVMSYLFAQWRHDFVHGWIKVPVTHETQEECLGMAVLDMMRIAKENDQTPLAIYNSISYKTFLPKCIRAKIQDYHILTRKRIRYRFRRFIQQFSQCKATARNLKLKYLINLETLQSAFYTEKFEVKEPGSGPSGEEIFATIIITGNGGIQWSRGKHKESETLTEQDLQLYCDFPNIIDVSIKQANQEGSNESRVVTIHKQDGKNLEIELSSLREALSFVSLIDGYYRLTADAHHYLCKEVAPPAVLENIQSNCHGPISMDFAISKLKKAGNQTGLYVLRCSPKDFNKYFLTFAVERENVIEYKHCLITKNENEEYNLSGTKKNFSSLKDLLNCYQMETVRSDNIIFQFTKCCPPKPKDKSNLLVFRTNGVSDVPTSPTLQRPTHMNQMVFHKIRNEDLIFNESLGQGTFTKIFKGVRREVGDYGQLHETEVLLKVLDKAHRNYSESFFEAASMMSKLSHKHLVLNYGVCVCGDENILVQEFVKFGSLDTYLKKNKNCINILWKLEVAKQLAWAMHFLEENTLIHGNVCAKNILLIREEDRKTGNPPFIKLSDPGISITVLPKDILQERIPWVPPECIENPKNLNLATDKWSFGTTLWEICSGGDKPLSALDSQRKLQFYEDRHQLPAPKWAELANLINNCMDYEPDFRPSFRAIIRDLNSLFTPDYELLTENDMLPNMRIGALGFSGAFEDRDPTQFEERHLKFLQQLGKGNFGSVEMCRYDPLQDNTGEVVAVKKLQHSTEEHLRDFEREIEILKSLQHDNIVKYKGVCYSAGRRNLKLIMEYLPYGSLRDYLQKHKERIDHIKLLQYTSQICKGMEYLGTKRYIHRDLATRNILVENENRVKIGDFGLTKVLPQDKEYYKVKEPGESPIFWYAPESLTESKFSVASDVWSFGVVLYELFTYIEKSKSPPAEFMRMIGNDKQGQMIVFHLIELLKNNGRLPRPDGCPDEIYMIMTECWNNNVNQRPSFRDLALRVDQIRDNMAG
T1 sequence (P40763 whole entry): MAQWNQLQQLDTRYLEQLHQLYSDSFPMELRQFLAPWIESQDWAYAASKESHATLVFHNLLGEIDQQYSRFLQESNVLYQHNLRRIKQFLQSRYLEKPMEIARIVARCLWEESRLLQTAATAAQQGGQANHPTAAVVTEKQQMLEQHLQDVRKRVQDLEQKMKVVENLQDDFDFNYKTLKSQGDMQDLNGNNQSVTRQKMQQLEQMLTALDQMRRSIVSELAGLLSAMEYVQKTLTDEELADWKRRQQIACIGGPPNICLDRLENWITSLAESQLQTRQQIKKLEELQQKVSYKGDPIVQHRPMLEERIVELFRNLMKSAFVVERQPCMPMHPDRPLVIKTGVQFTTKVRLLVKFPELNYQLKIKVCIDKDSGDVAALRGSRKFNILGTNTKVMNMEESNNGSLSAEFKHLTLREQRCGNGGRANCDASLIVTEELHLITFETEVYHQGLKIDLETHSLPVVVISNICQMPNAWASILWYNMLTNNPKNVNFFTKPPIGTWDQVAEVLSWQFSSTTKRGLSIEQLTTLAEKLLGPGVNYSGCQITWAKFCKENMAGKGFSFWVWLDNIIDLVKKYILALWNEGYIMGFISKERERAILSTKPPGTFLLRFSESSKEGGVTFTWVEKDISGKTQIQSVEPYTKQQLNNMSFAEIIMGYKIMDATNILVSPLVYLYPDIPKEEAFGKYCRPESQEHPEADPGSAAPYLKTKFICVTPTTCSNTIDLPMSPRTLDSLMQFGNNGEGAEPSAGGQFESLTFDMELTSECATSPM
Sequence of Proto-oncogene tyrosine-protein kinase Src (Homo sapiens) (P12931 2-536 limits assumed): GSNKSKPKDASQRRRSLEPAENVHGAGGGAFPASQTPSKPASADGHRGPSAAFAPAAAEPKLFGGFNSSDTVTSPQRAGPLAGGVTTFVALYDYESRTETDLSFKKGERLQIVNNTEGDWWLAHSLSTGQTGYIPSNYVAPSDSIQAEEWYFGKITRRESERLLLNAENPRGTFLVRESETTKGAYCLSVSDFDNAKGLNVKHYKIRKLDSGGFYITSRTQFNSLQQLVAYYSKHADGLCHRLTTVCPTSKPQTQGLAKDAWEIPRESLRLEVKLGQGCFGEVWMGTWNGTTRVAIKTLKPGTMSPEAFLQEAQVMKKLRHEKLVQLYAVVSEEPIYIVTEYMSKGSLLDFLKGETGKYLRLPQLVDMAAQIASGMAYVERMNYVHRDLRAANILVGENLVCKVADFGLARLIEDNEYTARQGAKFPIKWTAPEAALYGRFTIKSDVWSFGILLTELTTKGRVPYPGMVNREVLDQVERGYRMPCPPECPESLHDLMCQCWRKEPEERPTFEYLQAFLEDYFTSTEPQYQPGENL

inhibition [1]: Active
inhibition [2]: Active
Compound: C=CCn1c(SCC(=O)Nc2ccc(/C(C)=N\O)cc2)nnc1-c1cc(-c2ccc(Cl)cc2)nc2ccccc12
inhibition of growth at 10 µM (IGROV-1): 100%

inhibition [4]: inactive
inhibition [5]: inactive
inhibition [6]: Active
inhibition [7]: Active
inhibition [8]: inactive
inhibition [9]: Active
inhibition [11]: Active
inhibition [12]: Active
inhibition [14]: inactive
inhibition [15]: Active
inhibition [17]: inactive
inhibition [18]: inactive
inhibition [20]: Active
Compound: C=CCn1c(SCC(=O)Nc2ccc(/C(C)=N\O)cc2)nnc1-c1cc(-c2ccccc2)nc2ccccc12
Activity (MEL1617 [3]): Dose-dependent effect
inhibition of growth at 10 µM (MCF7): 76%
Activity (MDA-MB-468): Active
Activity (MEL1617 [10]): Dose-dependent effect
Activity (A549): Active
Activity (MEL1617 [13]): Active
inhibition of growth at 10 µM (T47D): 76%
Activity (451Lu [16]): Dose-dependent effect
inhibition of growth at 10 µM (UACC-62): 76%
Activity (U-87 MG): Active
Activity (451Lu [19]): Dose-dependent effect
inhibition of growth at 10 µM (IGROV-1): 76%
Activity (451Lu [21]): Dose-dependent effect
Activity (451Lu [22]): Active
inhibition of growth at 10 µM (CCRF-CEM): 76%
